Compound activity as filed in PubChem BioAssay.
This excerpt belongs to a sample that is enriched for hits.
Fibroblast inh: blocks proliferation of human lung fibroblasts; LL 47 human lung fibroblast viability, ATP luminescence; stronger effect = lower value; 85,000 compounds, 1.1% hits; viability, % at 10 µM; AID 719;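 active means viability at or below 50% in the single dose screen; inactive means viability above 50%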;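 further: compound exposure lasted 72 h before the ATP readout; 100% = median luminescence of untreated cell-only wells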
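Assay system: human lung fibroblast line LL 47, low passage. Input: 1,150 fibroblasts seeded per well. Times: overnight cell rest, 72 h compound treatment at 37 °C. Evaluation: % viability of median cell-only signal. Technique: luminescent ATP detection, CellTiter-Glo. Control set: cell-only wells, no compound.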
HCT116 bCat-KO: beta-catenin-lacking colon tumor cell growth suppression; HCT116 beta-catenin knockout viability, CellTiter-Glo, 60 h; stronger effect = lower value; viability, % at 10 µM; 140,000 compounds, 1.5% hits;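 active means viability at or under a set limit, the compound median less 4 SD, cut at about 6% in these data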;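 further: 0% = Hyamine 1622 control at 20 µM and 100% = untreated cell control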
Phagocytosis inh: inhibitors of macrophage phagocytosis | J774A.1 macrophage IgG-bead phagocytosis, imaging | inhibition, % at 5 µM | 110,000 compounds, 0.07% hits;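 active means inhibition above the mean of the plate negative controls plus 5 SD, cut at about 13% in these data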;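 further: phagocytic index as fraction of beads internalized from green versus red external bead signal; plate controls were DMSO negative control for no effect and cytochalasin-D positive control for full effect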
H69AR growth 86K: growth inhibitors of human H69AR lung tumor cells | H69AR lung tumor viability, ATP luminescence, 72 h; stronger effect = lower value | viability, % at 10 µM | 85,000 compounds, 6% hits;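 active means viability at or below 40%; inactive means viability above 40%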;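 further: multidrug resistant small cell line overexpressing MRP-1 efflux transporter; 100% = mean luminescence of untreated control wells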
HCT116 PTEN-null: PTEN-deleted cell growth suppression. HCT116 PTEN-null viability, CellTiter-Glo, 60 h; stronger effect = lower value. viability, % at 10 µM. 140,000 compounds, 1.2% hits. AID 827;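 active means viability at or below a set limit, 4 SD under the median of all tested compounds, cut at about 3.7% in these data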;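 further: PTEN knockout HCT116 line with beta catenin targeted HCT116 as companion control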
HUVEC prolif 384: blocks proliferation of human endothelial cells; HUVEC proliferation, CellTiter-Glo luminescence, 72 h; stronger effect = lower value; viability, % at 10 µM (by protocol); 86,000 compounds, 1.1% hits;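 active means viability at or below 30%; inactive means viability above 30%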;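 further: 100% = median luminescence of DMSO-only cell control wells on each plate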
Active calls of the source: *; · = no result given.

SMILES | Fibroblast inh | HCT116 bCat-KO | Phagocytosis inh | H69AR growth 86K | HCT116 PTEN-null | HUVEC prolif 384
OC(CN1CCN(c2ccccc2)CC1)c1c[nH]c2ccccc12 (centres undefined) | 87.3 | 86.0 | -0.1 | 37.9* | 79.5 | 87.3
CC(C)C[C@@H]1NC(=O)[C@H](C(C)C)NC(=O)c2cc([N+](=O)[O-])cc(I)c2OCC[C@@H](C(N)=O)NC1=O | · | 93.8 | · | · | 96.4 | ·
O=C(CSCCSCC(=O)c1ccco1)c1ccco1 | 94.4 | 101.1 | 1.1 | 85.0 | 103.6 | 87.2
CN(C)CCOc1nc(-c2ccccc2)nc2c1oc1ccccc12 | 30.3* | 2.0* | 0.9 | 2.3* | 3.0* | 4.4*
CCOC(=O)N1CCN(C(=O)c2ccc3c(=O)n(Cc4ccc(Cl)cc4)c(=S)[nH]c3c2)CC1 | 93.1 | 68.1 | -2.0 | 13.0* | 63.8 | 53.4
CCC(=O)Nc1nonc1-c1nc2ccccc2n1Cc1cccc2ccccc12 | 50.9 | 13.4 | · | 23.6* | 13.2 | 51.5
CC(C)Oc1ccc(C(=O)Nc2ccc(NC(=O)c3ccco3)c(Cl)c2)cc1 | 101.7 | 82.1 | · | 88.0 | 92.4 | 105.0
Cc1cc(C)n(-c2nnc(C)n2/N=C/c2ccccc2OCc2ccccc2Cl)n1 | 77.3 | 26.5 | · | 16.1* | 33.0 | 60.8
CN1CCN(Cc2c(O)ccc3occ(C(=O)c4ccccc4)c23)CC1 | 97.0 | 59.2 | -0.4 | 94.8 | 68.9 | 86.6
Cc1c(O)c2cccnc2[nH]c1=O | · | 99.6 | -4.7 | · | 114.3 | ·
CCCN(CCC)S(=O)(=O)c1ccc(C(=O)Nc2nnc(-c3cccc(OC)c3)o2)cc1 | 12.2* | 10.0 | -0.3 | 16.1* | 10.0 | 1.7*
Cc1ccc2cc(CCNC(=O)c3ccc(C)c([N+](=O)[O-])c3)c(=O)[nH]c2c1 | · | 96.5 | -5.7 | · | 89.6 | ·
Cc1onc(-c2ccccc2Cl)c1C(=O)N1CCN(c2ccccc2)CC1 | 93.0 | 69.7 | 1.2 | 19.7* | 64.7 | 99.2
O=c1cc(-c2ccccc2)[nH]c2ccccc12 | 57.5 | 8.9 | 6.2 | 31.0* | 13.2 | 53.0
CC(=O)NC1=NN(C(C)=O)C(C)(CS(=O)(=O)c2ccc3ccccc3c2)S1 (centres undefined) | 103.5 | 85.2 | · | 85.7 | 91.7 | 95.4
O=C(NNC1=C(C(=O)C(F)(F)F)CCC1)c1ccccc1O | 62.3 | 74.4 | -0.9 | 29.7* | 82.0 | 6.8*
CCOc1cc(/C=C\c2[nH]c(=O)[nH]c(=O)c2[N+](=O)[O-])ccc1OC(C)CC (centres undefined) | 91.6 | 13.9 | -1.9 | 97.5 | 21.4 | 15.3*
C=CCn1c(=NC(=O)c2ccc(S(=O)(=O)N3CCc4ccccc4C3)cc2)sc2cc(S(N)(=O)=O)ccc21 | · | 1.4* | 5.1 | · | 1.7* | ·
O=C(NC1CC2CCCC(C1)N2Cc1ccco1)NC12CC3CC(CC(C3)C1)C2 (centres undefined) | 89.4 | 57.0 | -0.7 | 106.9 | 59.2 | 90.2
Cc1ccccc1Cn1ccc(NC(=O)c2nn(C)cc2[N+](=O)[O-])n1 | · | 3.8* | -8.6 | · | 2.1* | ·
Oc1ccc(C2Nc3cccc4cccc(c34)N2)c(O)c1 | 82.8 | 94.8 | · | 17.0* | 81.3 | 82.3
CCC(=O)N1c2ccc(S(=O)(=O)CCC(=O)NCc3cccs3)cc2CC1C (centres undefined) | 89.6 | 82.3 | · | 30.4* | 82.1 | 76.4
CCN(CC)S(=O)(=O)c1ccc(-c2nnc(SCc3nnc(-c4ccc(C)cc4)o3)n2CC)cc1 | 101.4 | 80.3 | -0.4 | 57.4 | 80.6 | 94.2
COc1cccc(NC(=O)NC2(C(F)(F)F)Oc3ccccc3O2)c1 | 89.3 | 51.9 | · | 23.2* | 59.0 | 97.8
Cc1noc(C)c1S(=O)(=O)N1CCC(C(=O)N2CCN(c3ccc(Cl)cc3)CC2)CC1 | 92.5 | 70.0 | · | 70.0 | 67.7 | 89.5
Cc1cc(C)c(N2CCN(S(=O)(=O)N3CCCCCC3)CC2)c(C)c1 | 96.8 | 61.7 | -1.2 | 82.5 | 71.7 | 76.1
Cc1cc(=O)[nH]c(N=N/C(=N/Nc2ccc(O)cc2)c2ccccc2)n1 | 50.7 | 39.9 | · | 31.7* | 60.0 | 36.2
COC(=O)COc1ccc(S(=O)(=O)NCc2ccncc2)cc1 | 90.2 | 1.1* | 5.4 | 91.3 | 84.1 | 93.3
O=C(COc1ccc(Cl)cc1Cl)NCc1ccncc1 | · | 94.2 | 0.1 | 26.9* | 87.4 | 105.5
